Ki and inhibition data for nine compounds are collected here from ChEMBL document CHEMBL1131058, “Studies on quinazolines and 1,2,4-benzothiadiazine 1,1-dioxides. 8.1, 2 synthesis and pharmacological evaluation of tricyclic fused quinazolines and 1,2,4-benzothiadiazine 1,1-dioxides as potential alpha1-adrenoceptor antagonists” (J Med Chem, 1998).

The target of assay [1] is T1, Adrenergic receptor alpha-1 (Rattus norvegicus, UniProt P15823+P23944+P43140).
T1 sequence (P15823 whole entry): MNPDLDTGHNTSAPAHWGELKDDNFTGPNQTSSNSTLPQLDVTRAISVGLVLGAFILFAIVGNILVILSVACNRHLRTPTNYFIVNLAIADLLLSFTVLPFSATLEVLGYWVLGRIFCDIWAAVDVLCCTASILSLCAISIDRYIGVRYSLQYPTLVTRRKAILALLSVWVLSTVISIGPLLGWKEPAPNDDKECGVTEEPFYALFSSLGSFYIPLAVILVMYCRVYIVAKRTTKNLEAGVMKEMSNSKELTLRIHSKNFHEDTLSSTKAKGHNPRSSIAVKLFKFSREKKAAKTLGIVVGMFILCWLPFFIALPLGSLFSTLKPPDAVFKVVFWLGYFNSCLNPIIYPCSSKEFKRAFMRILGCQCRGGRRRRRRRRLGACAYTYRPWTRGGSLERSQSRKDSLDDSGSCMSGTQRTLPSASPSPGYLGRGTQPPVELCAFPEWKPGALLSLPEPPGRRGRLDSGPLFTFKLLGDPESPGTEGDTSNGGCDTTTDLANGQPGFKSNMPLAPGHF
T1 sequence (P23944 whole entry): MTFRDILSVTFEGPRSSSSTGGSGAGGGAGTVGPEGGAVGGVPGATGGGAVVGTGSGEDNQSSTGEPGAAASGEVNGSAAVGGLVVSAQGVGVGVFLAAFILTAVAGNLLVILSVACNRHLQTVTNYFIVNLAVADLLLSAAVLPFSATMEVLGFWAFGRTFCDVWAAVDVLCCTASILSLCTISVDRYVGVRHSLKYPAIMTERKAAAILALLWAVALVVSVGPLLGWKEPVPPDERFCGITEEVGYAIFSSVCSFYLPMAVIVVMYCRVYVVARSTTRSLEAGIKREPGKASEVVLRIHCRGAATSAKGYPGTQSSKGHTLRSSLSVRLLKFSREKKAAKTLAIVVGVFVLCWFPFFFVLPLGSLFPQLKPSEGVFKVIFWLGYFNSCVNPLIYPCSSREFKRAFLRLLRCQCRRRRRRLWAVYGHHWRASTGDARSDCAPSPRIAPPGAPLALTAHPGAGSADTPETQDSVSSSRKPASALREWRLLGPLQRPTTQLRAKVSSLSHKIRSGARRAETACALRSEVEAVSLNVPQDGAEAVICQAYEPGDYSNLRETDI
T1 sequence (P43140 whole entry): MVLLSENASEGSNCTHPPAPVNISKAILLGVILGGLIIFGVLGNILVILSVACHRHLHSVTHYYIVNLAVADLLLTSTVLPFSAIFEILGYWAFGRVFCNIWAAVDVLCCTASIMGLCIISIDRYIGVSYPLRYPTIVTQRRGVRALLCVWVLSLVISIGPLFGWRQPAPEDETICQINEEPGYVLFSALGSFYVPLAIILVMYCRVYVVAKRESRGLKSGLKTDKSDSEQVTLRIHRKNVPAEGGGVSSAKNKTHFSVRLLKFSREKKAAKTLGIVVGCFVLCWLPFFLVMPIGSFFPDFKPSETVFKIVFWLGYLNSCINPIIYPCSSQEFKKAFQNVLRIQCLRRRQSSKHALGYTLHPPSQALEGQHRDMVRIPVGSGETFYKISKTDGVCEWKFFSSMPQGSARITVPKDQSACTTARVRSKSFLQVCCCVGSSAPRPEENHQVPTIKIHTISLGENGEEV
Briefly: Displacement of [3H]-prazosin from Alpha-1 adrenergic receptor of rat cortical membranes. Format: cell membranes, Membrane. Put shortly: (§1)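 Triplicate competition binding against 0.2-0.25 nM [³H]prazosin in Tris buffer pH 7.4, 30 min at room temperature. Competitor range 0.1-200 nM. Nonspecific binding defined with 10 µM phentolamine. Reaction stopped by GF/B filtration with two cold Tris washes. Membrane protein 300-400 µg per assay. Ki calculated from the data; mean ± SEM of 3-6 experiments.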

Assay [2] addresses T2, Alpha-1A adrenergic receptor (Rattus norvegicus, UniProt P43140).
T2 sequence (P43140 whole entry): T1 sequence (P43140 whole entry)
The assay can be described thus: Displacement of [3H]prazosin from Alpha-1A adrenergic receptor of rat submaxillary gland membranes. Format: cell membranes, Membrane. In short, it runs like this:
as §1
Background: In a radioligand displacement assay an active substance lowers the binding of a labelled ligand.

Assay [3] deals with T3, Alpha-1B adrenergic receptor (Rattus norvegicus, UniProt P15823).
T3 sequence (P15823 whole entry): T1 sequence (P15823 whole entry)
The assay can be described thus: Displacement of [3H]prazosin from Alpha-1B adrenergic receptor of rat liver membrane. In short, it runs like this: as §1

The target in assay [4] is T4, D(2) dopamine receptor (Homo sapiens, UniProt P14416). Briefly: Compound is evaluated for binding affinity towards recombinant human Dopamine receptor D2 using [3H]spiperone in CHO cells at 10 uM. Format: cell-based. In short, it runs like this: (§2)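 Single-concentration screen at 10 µM in contract radioligand binding assays. Records whether inhibition of specific radioligand binding stayed below 50%.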

Assay [5] addresses T4, D(2) dopamine receptor. Briefly: Compound is evaluated for binding affinity towards Dopamine receptor D2 using [3H]spiperone in CHO cells at 10 uM. Format: cell-based.
The target of assay [6] is T5, Alpha-2B adrenergic receptor (Homo sapiens, UniProt P18089).
T5 sequence (P18089 whole entry): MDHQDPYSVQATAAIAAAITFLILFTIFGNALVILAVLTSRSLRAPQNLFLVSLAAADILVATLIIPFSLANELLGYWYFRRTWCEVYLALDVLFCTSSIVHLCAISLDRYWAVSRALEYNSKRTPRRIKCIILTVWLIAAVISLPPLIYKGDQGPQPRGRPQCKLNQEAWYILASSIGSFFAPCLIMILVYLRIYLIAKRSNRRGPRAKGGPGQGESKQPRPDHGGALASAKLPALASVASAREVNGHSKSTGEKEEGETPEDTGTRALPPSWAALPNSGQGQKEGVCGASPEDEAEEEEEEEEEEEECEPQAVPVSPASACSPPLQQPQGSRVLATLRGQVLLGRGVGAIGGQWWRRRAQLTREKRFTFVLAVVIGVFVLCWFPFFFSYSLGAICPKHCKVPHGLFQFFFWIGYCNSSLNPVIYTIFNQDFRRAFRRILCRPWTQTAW
The assay can be described thus: Compound is evaluated for binding affinity towards Alpha-2B adrenergic receptor using [3H]yohimbine.

Assay [7] deals with D(3) dopamine receptor (Homo sapiens, UniProt P35462). The assay can be described thus: Compound is evaluated for binding affinity towards recombinant human Dopamine receptor D3 using [3H]spiperone in CHO cells at 10 uM. Format: cell-based. Put shortly: as §2
The target of assay [8] is Histamine H1 receptor (Cavia porcellus) (UniProt P31389). Briefly: Compound is evaluated for binding affinity towards Histamine H1 receptor using [3H]pyrilamine in guinea pig lung at 10 uM. Format: tissue-based. In short, it runs like this:
as §2

Chain of D(3) dopamine receptor (P35462 whole entry): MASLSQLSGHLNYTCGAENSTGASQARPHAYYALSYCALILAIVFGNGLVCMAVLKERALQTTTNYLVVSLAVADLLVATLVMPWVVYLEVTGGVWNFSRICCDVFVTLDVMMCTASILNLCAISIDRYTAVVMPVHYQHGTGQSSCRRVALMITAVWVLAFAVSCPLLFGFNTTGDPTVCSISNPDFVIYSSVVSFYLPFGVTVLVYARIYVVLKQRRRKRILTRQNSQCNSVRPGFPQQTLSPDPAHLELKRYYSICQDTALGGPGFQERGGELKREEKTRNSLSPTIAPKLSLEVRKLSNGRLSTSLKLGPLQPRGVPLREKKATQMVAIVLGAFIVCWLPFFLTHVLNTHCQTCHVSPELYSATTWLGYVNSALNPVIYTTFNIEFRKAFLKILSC
Chain of Histamine H1 receptor (Cavia porcellus) (P31389 whole entry): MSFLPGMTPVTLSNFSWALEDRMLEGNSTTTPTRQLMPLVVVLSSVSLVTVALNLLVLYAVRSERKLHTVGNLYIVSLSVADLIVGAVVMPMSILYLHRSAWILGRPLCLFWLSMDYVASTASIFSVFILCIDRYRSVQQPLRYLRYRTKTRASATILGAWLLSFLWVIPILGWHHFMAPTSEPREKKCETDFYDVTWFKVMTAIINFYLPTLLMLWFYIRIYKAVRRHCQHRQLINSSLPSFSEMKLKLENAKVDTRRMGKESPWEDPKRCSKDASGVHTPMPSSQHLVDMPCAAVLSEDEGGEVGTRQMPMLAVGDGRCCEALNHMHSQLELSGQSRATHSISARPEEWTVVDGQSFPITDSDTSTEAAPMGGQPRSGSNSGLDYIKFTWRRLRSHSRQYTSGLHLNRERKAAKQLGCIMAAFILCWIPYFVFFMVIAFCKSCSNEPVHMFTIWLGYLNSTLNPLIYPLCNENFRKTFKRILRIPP
T4 sequence (P14416 whole entry): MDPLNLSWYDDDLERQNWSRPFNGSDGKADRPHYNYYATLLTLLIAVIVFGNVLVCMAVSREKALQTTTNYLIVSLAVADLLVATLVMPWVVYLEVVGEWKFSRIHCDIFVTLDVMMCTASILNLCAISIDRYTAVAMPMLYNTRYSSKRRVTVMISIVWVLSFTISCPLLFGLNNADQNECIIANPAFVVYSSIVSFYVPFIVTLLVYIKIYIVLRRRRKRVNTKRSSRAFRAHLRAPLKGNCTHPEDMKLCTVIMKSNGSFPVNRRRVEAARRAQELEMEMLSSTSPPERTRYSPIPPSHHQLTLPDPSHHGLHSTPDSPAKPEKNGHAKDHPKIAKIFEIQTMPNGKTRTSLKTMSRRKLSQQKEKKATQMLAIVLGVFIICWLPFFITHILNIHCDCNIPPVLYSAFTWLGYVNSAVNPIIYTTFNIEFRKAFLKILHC

By Ki is commonly meant a measure of affinity in units of concentration, obtained from inhibition or displacement. Lower therefore signals tighter binding. On to `COc1ccccc1N1CCN(C[C@@H]2CN=C3c4ccccc4N=C(SC)N32)CC1`, for which the Ki was determined as 144 nM in assay [1], 122 nM in assay [2] and 667 nM in assay [3].

The inhibition is how much of the control response was suppressed. As for `COc1ccccc1N1CCN(CC2CN3C(=O)Nc4ccccc4C3=N2)CC1` (stereo not given), the Ki in assay [1] was 0.93 nM; in assay [2] it was 0.65 nM; in assay [3], 5.5 nM; in assay [6], 253 nM. In addition, the inhibition in assay [4] and in assay [5] was < 50% throughout.

Take `COc1ccccc1N1CCN(C[C@H]2CN=C3c4ccccc4NC(=O)N32)CC1`: the Ki is 0.13 nM in assay [1], 0.23 nM in assay [2], 0.42 nM in assay [3] and 116 nM in assay [6].

Consider `COc1ccccc1N1CCN(Cc2cnc3c4ccccc4nc(O)n23)CC1`, for which the inhibition in assay [4], in assay [7], in assay [5] and in assay [8] was < 50% in each case.

On to `COc1ccccc1N1CCN(C[C@@H]2CN=C3c4ccccc4NC(=O)N32)CC1`, for which the Ki in assay [1] worked out at 26 nM; in assay [2] it was 55 nM; in assay [3], 123 nM; in assay [6], 9300 nM.

As for `COc1ccccc1N1CCN(CC2CN=C3c4ccccc4N=C(SC)N32)CC1` (stereo not given), the Ki in assay [1] turned out to be 0.9 nM; in assay [2] it was 0.93 nM; in assay [3] it was 3.9 nM.

As for `Oc1nc2ccccc2c2ncc(CN3CCN(c4ccccc4Cl)CC3)n12`, the inhibition in assay [4], in assay [7] and in assay [8] was < 50% throughout.

Turning to `COc1ccccc1N1CCN(C[C@H]2CN=C3c4ccccc4N=C(SC)N32)CC1`, the Ki came out at 1 nM in assay [1], 1.5 nM in assay [2], 1.4 nM in assay [3] and 376 nM in assay [6].

For the compound `COc1ccccc1N1CCN(Cc2cn3c(O)nc4ccccc4c3n2)CC1`, the inhibition in assay [4], in assay [7], in assay [5] and in assay [8] was < 50% throughout.
